TRPC6 activator: activators of mouse TRPC6 channel. B-score at 10 µM. HEK293-TRPC6 membrane potential dye fluorescence; stronger effect = higher value. AID 2550. actives 0.13% (n = 310,000). Q61143;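 active means B-score of the integrated fluorescence ratio above library mean plus 3 SD, and starting fluorescence ratio within library mean plus 5 SD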;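 further: higher score means more depolarization so channel activation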
TRPC6 inhibitor: mouse TRPC6 channel inhibition | Q61143 | HEK293-TRPC6, membrane potential dye, ACh-evoked depolarization; stronger effect = lower value | B-score at 10 µM | actives 1.1% (n = 310,000);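 active means B-score under library mean minus 3 SD, initial fluorescence not abnormally high, positive integrated signal ratio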;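 further: B-score derived from integrated fluorescence ratio over the kinetic read; more negative B-score means stronger inhibition of depolarization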
TRPC4 block: inhibitors of mouse TRPC4 channel. B-score at 10 µM. actives 0.39% (n = 300,000). HEK293 TRPC4beta/mu-opioid, DAMGO-evoked Fluo4 calcium flux; stronger effect = lower value;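 active means B-score over 3 SD under the library average, no early fluorescence shift, positive overall ratio signal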
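test system = HEK293 cells with stable TRPC4beta plus mu-opioid receptor expression | detection = Fluo4 Ca2+ flux fluorescence | read-out = integrated fluorescence ratio relative to baseline, converted to per-well B score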
TRPC4 PAM: TRPC4 (mouse) allosteric potentiation; HEK293 TRPC4beta/mu-opioid, DAMGO EC20, Fluo-4 Ca2+ flux; stronger effect = higher value; B-score at 10 µM; actives 0.42% (n = 310,000); AID 2227;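 active means B-score of calcium response area above 5 SD of library B-scores, with initial fluorescence ratio within 5 SD of library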;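 further: B-score of integrated fluorescence ratio over time as area under calcium response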
TRPC4 agonist: activators of mouse TRPC4 channel; Q9QUQ5; HEK293 TRPC4beta/mu-opioid, Fluo4 calcium fluorescence; stronger effect = higher value; B-score at 10 µM; actives 0.49% (n = 310,000); AID 2237;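 active means B-score above 5 SD of library B-scores, and initial fluorescence ratio not above library mean plus 5 SD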;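 further: positive B-score marks a calcium rise read as TRPC4 activation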
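Material: HEK293 stable line with TRPC4beta plus mu-opioid receptor; technique: Fluo4 calcium-sensitive dye fluorescence, kinetic, 1 Hz baseline; timing: Fluo4 dye loading 45 min at room temperature, 110 s recording; controls: assay buffer as low control, maximal DAMGO as high control; read-out: integrated baseline-normalised fluorescence ratio, converted to per-well B score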
Platelet DG rel: platelet dense granule release activity | human platelet-rich plasma, SFLLRN dense granule ATP release, luminescence | inhibition, %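 (compounds screened at 7.5 µM in platelet-rich plasma)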 | actives 0.22% (n = 300,000) | AID 1663;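 active means mean replicate score, as percent of positive control, at or above 50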
HEK293 TRPC6 ctr: counter-screen for TRPC6 modulators: effect in parental HEK293 cells; shares compounds with TRPC6 inhibitor; membrane potential dye fluorescence; membrane potential signal change, % at 10 µM; actives 51% (n = 2,400); AID 488924;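 active means membrane potential signal moves up or down beyond 5 SD from buffer-only wells, on both duplicate plates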
HEK293 MPD ctr 2: second check of TRPC6 modulator effects in parental HEK293 cells | actives 14% (n = 2,400) | inhibition, % at 10 µM | membrane potential dye fluorescence; after compound, maximal acetylcholine stimulation | shares compounds with TRPC6 inhibitor;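 active means membrane potential signal drops by more than 5 SD from the mean control signal, in both duplicate plates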;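 further: plate controls were acetylcholine ECmax control wells for no effect and buffer only wells for full effect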
TRPC4/MOR mod: selectivity of TRPC6 modulators against mouse TRPC4; HEK293 TRPC4/mu-opioid, membrane potential fluorescence; percent change from control (negative = decrease, positive = increase), % at 10 µM; actives 69% (n = 2,400); shares compounds with TRPC6 inhibitor;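 active means membrane potential signal moved up or down beyond 5 SD of buffer control wells, in both duplicate plates, actives on both sides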;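 further: plate controls were assay buffer wells for no effect and DAMGO maximal-effect wells for full effect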
TRPC4 ctr inh 2: second selectivity test of TRPC6 modulators against mouse TRPC4; shares compounds with TRPC6 inhibitor; actives 55% (n = 2,400); AID 488928; inhibition, % at 10 µM; HEK293 TRPC4/mu-opioid, membrane potential dye fluorescence; stimulated with maximal-effect DAMGO;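 active means drop in membrane potential signal beyond 5 SD of the control wells in both duplicate plates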;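 further: TRPC4 counter screen for TRPC6 hits run under conditions tuned for TRPC6 not TRPC4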
TRPC6 inh conf: mouse TRPC6 inhibitor confirmation; AID 488960; HEK293-TRPC6, membrane potential dye, ACh-evoked depolarization; actives 43% (n = 3,300); inhibition, % at 10 µM; shares compounds with TRPC6 inhibitor;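 active means fluorescence ratio falls more than 5 SD below the full-stimulation control mean, in both duplicate runs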;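 further: integrated fluorescence ratio of peak minus minimum over baseline after agonist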
TRPC6 act conf: confirmation of mouse TRPC6 activators | shares compounds with TRPC6 inhibitor | actives 11% (n = 2,800) | HEK293-TRPC6 membrane potential dye fluorescence, FDSS | AID 488961 | activation, % at 10 µM;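 active means ratio signal rise beyond 5 SD above unstimulated control wells' mean, seen in both duplicate runs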;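 further: plate controls were buffer EC0 wells for no effect and acetylcholine ECmax response for full effect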
Numbers without * were called inactive; i = inactive; . = no result shown. In the library only some 2.5% were active in any assay of this set; here they are far more common.

SMILES | TRPC6 activator | TRPC6 inhibitor | TRPC4 block | TRPC4 PAM | TRPC4 agonist | Platelet DG rel | HEK293 TRPC6 ctr | HEK293 MPD ctr 2 | TRPC4/MOR mod | TRPC4 ctr inh 2 | TRPC6 inh conf | TRPC6 act conf
Cc1ccc(S(=O)(=O)/N=C2/NC(=O)/C(=C/c3cc([N+](=O)[O-])ccc3O)S2)cc1 | 62.1* | i | i | i | i | -11.1 | 390.0%* | i | 66.5%* | i | i | 280.0%*
CCOC(=O)C1=C(c2ccccc2)NC(=O)NC1c1ccc(O)c(OCC)c1 (stereo unspecified) | i | i | i | i | i | -3.5 | . | . | . | . | . | .
COC(=O)c1cncc(O)c1 | i | i | i | i | i | -5.8 | . | . | . | . | . | .
S=C(Nc1ccc(Oc2ccccc2)cc1)N1CCOCC1 | i | i | i | i | i | -1.0 | . | . | . | . | . | .
O=C(CCCSc1nnc(-c2cccs2)n1CC1CCCO1)c1ccccc1 (stereo unspecified) | i | -5.18* | i | i | i | 1.1 | 186.5%* | i | 33.5%* | i | i | .
Cc1ccnc2c1ccc1ccccc12 | i | -6.51* | i | i | i | -13.0 | i | i | i | i | i | i
Cn1c(=O)c(Nc2ccc(O)cc2)c2c3c(cccc31)C(=O)c1ccccc1-2 | i | -5.99* | i | i | i | -0.8 | i | i | -27.0%* | 59.0%* | i | i
COc1ccc(-c2cc(=O)oc3c(C)c(OCC(=O)NCCCn4ccnc4)ccc23)cc1 | i | i | i | i | i | 1.5 | . | . | . | . | . | .
C=CCN(C(=O)CC(NC(C)=O)c1ccccc1)c1nc(-c2ccc(S(C)(=O)=O)cc2)cs1 (stereo unspecified) | i | -6.48* | i | i | i | -13.4 | i | i | i | i | i | i
CC(C)OCCCNS(=O)(=O)c1ccc2c(c1)oc(=O)n2C | i | i | i | i | i | -0.3 | . | . | . | . | . | .
Cc1ccc2cccnc2c1N | i | i | i | i | i | 9.7 | . | . | . | . | . | .
COc1ccc2[nH]c3c(c2c1)CCNC3C1CC=C(C)CC1 (stereo unspecified) | i | -6.3* | i | i | i | 7.4 | i | i | i | 56.5%* | 36.0%* | i
O=C(CSc1ncc(-c2ccccc2)n1CC1CCCO1)N1CCCCC1 (stereo unspecified) | i | -5.98* | i | i | i | 1.3 | 99.5%* | i | 13.0%* | i | i | .
c1ccc(-c2csc(Nc3cccnc3)n2)nc1 | i | -6.03* | . | i | i | 6.2 | -84.5%* | i | -17.5%* | i | i | i
Nc1ccccc1Nc1cc(-c2ccccc2)nn1-c1cccc(Cl)c1 | i | -5.59* | i | i | i | -4.1 | i | i | i | 29.5%* | i | i
Cc1cccc(OCCn2ccnc2)c1 | i | i | i | i | i | 2.6 | . | . | . | . | . | .
Cc1cc(OCC(=O)NCCCn2ccnc2)c2c(C)c(C)c(=O)oc2c1 | i | -6.13* | i | i | i | -21.4 | -276.0%* | i | -48.5%* | 36.5%* | i | i

Bioassay records (PubChem)
